Assay results: ChEMBL document CHEMBL4480426, “Novel multi-target directed ligands based on annelated xanthine scaffold with aromatic substituents acting on adenosine receptor and monoamine oxidase B. Synthesis, in vitro and in silico studies” (Bioorg Med Chem, 2019)

Target: T1, Adenosine receptor A1 (Rattus norvegicus, UniProt P25099)
T1 sequence (P25099 whole entry): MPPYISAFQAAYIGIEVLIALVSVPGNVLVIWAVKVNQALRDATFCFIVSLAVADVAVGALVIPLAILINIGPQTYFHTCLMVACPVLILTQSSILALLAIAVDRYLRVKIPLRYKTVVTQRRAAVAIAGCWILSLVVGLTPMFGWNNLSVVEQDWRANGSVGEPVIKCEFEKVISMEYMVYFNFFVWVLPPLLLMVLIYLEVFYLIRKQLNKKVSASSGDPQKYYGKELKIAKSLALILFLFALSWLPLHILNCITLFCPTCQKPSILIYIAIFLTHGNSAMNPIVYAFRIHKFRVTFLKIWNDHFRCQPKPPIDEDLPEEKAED
Assay: Displacement of [3H]CCPA from adenosine A1 receptor in rat brain cortical membranes
Format: cell membranes
Conditions: not given

Compound | Ki
Cn1c(=O)c2c(nc3n2CCCN3Cc2c(F)cccc2Cl)n(C)c1=O | 1550 nM
Cn1c(=O)c2c(nc3n2CCCN3Cc2ccccc2Br)n(C)c1=O | 2320 nM

Target: Adenosine receptor A2a (Homo sapiens, UniProt P29274)
Sequence (P29274 whole entry): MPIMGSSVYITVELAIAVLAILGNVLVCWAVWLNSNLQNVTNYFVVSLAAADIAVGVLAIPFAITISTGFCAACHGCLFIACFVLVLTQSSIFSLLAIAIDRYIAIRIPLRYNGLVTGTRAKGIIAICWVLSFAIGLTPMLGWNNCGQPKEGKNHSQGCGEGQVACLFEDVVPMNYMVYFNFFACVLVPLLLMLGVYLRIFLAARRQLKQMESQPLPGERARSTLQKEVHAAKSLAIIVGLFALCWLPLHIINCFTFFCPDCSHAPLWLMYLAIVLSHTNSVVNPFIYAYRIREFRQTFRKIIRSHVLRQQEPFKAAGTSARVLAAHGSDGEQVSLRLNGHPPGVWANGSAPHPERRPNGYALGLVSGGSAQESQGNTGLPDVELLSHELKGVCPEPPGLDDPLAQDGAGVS
Assay: Displacement of [3H]MSX2 from recombinant human adenosine A2a receptor expressed in HEK293 cells
Format: cell-based
Conditions: not given

Compound | Ki
Cn1c(=O)c2c(nc3n2CCCN3Cc2c(F)cccc2Cl)n(C)c1=O | 189 nM
Cn1c(=O)c2c(nc3n2CCCN3Cc2ccccc2Br)n(C)c1=O | 1610 nM

Target: T2, Adenosine receptor A2b (Homo sapiens, UniProt P29275)
T2 sequence (P29275 whole entry): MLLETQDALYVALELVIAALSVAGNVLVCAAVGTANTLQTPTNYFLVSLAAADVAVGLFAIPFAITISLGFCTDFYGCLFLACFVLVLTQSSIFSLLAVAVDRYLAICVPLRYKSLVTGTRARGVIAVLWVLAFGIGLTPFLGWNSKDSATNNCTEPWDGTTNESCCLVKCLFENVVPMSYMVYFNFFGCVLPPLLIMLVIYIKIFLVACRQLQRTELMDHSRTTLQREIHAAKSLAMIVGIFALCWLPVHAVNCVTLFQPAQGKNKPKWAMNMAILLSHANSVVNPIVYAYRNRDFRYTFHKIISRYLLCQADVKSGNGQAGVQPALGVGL
Assay: Displacement of [3H]PSB603 from recombinant human adenosine A2b receptor expressed in HEK293 cells
Format: cell-based
Conditions: not given

Compound | Ki
Cn1c(=O)c2c(nc3n2CCCN3Cc2c(F)cccc2Cl)n(C)c1=O | > 1000 nM
Cn1c(=O)c2c(nc3n2CCCN3Cc2ccccc2Br)n(C)c1=O | > 1000 nM

Target: T3, Adenosine receptor A3 (Homo sapiens, UniProt P0DMS8)
T3 sequence (P0DMS8 whole entry): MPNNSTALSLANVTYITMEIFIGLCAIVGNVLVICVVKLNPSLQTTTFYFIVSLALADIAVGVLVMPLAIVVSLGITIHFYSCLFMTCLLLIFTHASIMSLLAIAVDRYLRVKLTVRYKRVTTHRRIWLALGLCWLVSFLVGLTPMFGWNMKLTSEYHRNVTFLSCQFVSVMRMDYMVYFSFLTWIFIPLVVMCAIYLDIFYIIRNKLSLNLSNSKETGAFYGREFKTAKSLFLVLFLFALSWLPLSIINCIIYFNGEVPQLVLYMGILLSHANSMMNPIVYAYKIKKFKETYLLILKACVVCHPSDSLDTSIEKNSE
Assay: Displacement of [3H]PSB11 from recombinant human adenosine A3 receptor expressed in CHO cells
Format: cell-based
Conditions: not given

Compound | Ki
Cn1c(=O)c2c(nc3n2CCCN3Cc2c(F)cccc2Cl)n(C)c1=O | > 1000 nM
Cn1c(=O)c2c(nc3n2CCCN3Cc2ccccc2Br)n(C)c1=O | > 1000 nM

Target: T4, Amine oxidase [flavin-containing] A (Homo sapiens, UniProt P21397)
T4 sequence (P21397 whole entry): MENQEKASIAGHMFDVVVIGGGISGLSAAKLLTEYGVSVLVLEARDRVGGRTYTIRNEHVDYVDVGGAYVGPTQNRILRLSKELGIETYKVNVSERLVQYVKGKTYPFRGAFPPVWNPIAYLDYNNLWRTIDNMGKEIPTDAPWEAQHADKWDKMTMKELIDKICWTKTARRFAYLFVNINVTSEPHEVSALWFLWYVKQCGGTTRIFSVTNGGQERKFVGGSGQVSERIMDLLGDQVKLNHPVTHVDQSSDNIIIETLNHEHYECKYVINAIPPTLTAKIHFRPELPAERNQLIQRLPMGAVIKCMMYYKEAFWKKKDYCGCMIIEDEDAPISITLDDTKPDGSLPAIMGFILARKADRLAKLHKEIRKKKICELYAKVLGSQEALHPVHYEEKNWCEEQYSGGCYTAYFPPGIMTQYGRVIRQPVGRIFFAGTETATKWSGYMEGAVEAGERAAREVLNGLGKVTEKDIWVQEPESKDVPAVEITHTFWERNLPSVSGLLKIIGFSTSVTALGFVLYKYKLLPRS
Assay: Inhibition of recombinant human MAOA expressed in baculovirus infected BTI insect cells using p-tyramine as substrate preincubated for 30 mins followed by substrate addition and measured over 45 mins by horseradish peroxidase-Amplex Red-coupled fluorometric assay
Conditions: not given
In short: (§1)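 Human recombinant MAO-A or MAO-B enzyme. Activity detected fluorometrically with the Amplex Red monoamine oxidase assay.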

Compound | IC50
Cn1c(=O)c2c(nc3n2CCCN3Cc2c(F)cccc2Cl)n(C)c1=O | > 100000 nM
Cn1c(=O)c2c(nc3n2CCCN3Cc2ccccc2Br)n(C)c1=O | > 1000 nM

Target: T5, Amine oxidase [flavin-containing] B (Homo sapiens, UniProt P27338)
T5 sequence (P27338 whole entry): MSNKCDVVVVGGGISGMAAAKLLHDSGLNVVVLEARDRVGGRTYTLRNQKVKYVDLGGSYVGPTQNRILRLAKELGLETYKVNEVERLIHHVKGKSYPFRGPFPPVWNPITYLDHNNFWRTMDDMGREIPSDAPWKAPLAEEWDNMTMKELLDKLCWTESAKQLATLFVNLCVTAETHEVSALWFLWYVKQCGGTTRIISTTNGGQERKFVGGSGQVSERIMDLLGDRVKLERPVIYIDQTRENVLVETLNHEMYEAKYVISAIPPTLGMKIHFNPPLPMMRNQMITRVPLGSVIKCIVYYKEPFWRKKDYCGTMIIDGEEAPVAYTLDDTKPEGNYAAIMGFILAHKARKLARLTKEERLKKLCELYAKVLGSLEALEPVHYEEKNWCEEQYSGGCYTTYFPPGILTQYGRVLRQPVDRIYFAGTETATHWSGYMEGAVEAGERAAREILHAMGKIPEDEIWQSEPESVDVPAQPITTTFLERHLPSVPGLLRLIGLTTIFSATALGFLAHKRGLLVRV
Assay: Inhibition of recombinant human MAOB expressed in baculovirus infected BTI insect cells using p-tyramine as substrate preincubated for 30 mins followed by substrate addition and measured over 45 mins by horseradish peroxidase-Amplex Red-coupled fluorometric assay
Conditions: not given
In short: as §1

Compound | IC50
Cn1c(=O)c2c(nc3n2CCCN3Cc2c(F)cccc2Cl)n(C)c1=O | 570 nM
Cn1c(=O)c2c(nc3n2CCCN3Cc2ccccc2Br)n(C)c1=O | 150 nM

Target: T4, Amine oxidase [flavin-containing] A
Assay: Inhibition of recombinant human MAOA expressed in baculovirus infected BTI insect cells at 1 to 100 uM using p-tyramine as substrate preincubated for 30 mins followed by substrate addition and measured over 45 mins by horseradish peroxidase-Amplex Red-coupled fluorometric assay relative to control
Conditions: 0.75 h
In short: as §1

Compound | inhibition (INH)
Cn1c(=O)c2c(nc3n2CCCN3Cc2c(F)cccc2Cl)n(C)c1=O | 10%
Cn1c(=O)c2c(nc3n2CCCN3Cc2ccccc2Br)n(C)c1=O | 1%

Tested on: HepG2
Assay: Hepatotoxicity against human HepG2 cells assessed as reduction in cell viability at 100 uM measured after 72 hrs by CellTiter96 Aqueous non-radioactive cell proliferation assay
Format: toxicity, cell-based
Conditions: hepg2, 72 h
In short: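 HepG2 cells seeded at 1.5×10^4 cells/well in MEM with 4.5 g/L glucose and 10% FBS, grown 24 h at 37 °C, 5% CO2. Compounds diluted in the same medium and applied for 72 h. CellTiter 96 AQueous reagent then added for 2 h, absorbance read at 490 nm. One-way ANOVA with Bonferroni post test.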

Compound | Activity
Cn1c(=O)c2c(nc3n2CCCN3Cc2c(F)cccc2Cl)n(C)c1=O | Toxic
Cn1c(=O)c2c(nc3n2CCCN3Cc2ccccc2Br)n(C)c1=O | Toxic

Tested on: not listed separately
Assay: Antioxidant activity assessed as increase in total ferric ion reducing activity at 1000 uM using FeCl3.6H2O and TPTZ incubated for 10 mins under dark condition by FRAP assay relative to control
Format: functional
Set-up: scale not given: the % may be the effect or the level left
Conditions: not given
In short: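 FRAP reagent made by mixing 10 parts 300 mM acetate buffer pH 3.6, 1 part 10 mM TPTZ in 40 mM HCl and 1 part 20 mM FeCl3·6H2O. Reagent mixed with compound solution, 10 min at room temperature in the dark. Ferrous-TPTZ complex read at 593 nm. Result is absorbance increase versus solvent sample. FeSO4·7H2O standard curve, 37.5–1200 μM.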

Compound | Activity
O=C1O[C@H]([C@@H](O)CO)C(O)=C1O | 100%
Cn1c(=O)c2c(nc3n2CCCN3Cc2ccccc2Br)n(C)c1=O | 3.4%

Tested on: Brain
Assay: Antioxidant activity in rat brain homogenate assessed as inhibition of FeCl2/ascorbic acid-induced lipid peroxidation by measuring reduction in TBARS level at 1000 uM preincubated for 5 mins followed by FeCl2/ascorbic acid addition and measured after 30 mins relative to control
Format: functional, tissue-based
Set-up: scale not given: the % may be the effect or the level left
Conditions: not given
In short: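 Rat brain homogenate in 0.9% saline, 10 mg tissue/ml, preincubated 5 min at 37 °C with compound or vehicle. Peroxidation started with 0.5 mM FeCl2 plus 2 mM ascorbic acid (added-solution concentrations). After 30 min, stopped with 0.2% BHT. Thiobarbituric acid reagent added, heated 15 min in boiling water, TBARS extracted into n-butanol and read at 532 nm. Carvedilol as reference.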

Compound | Activity
COc1ccccc1OCCNCC(O)COc1cccc2[nH]c3ccccc3c12 (stereo unspecified) | 44.8%
Cn1c(=O)c2c(nc3n2CCCN3Cc2ccccc2Br)n(C)c1=O | 29.5%

Target: Adenosine receptor A1 (Rattus norvegicus) (UniProt P25099)
Assay: Displacement of [3H]CCPA from rat adenosine A1 receptor
Conditions: not given

Compound | Ki
Cn1c(=O)c2c(nc3n2CCCN3Cc2cccc(Cl)c2)n(C)c1=O | 802 to 1120 nM
